Tn7 DDE FP: disrupts Tn7 cyclic peptide binding to fibrin D-Dimer-E complex; P02675; FP displacement of FITC-Tn7 peptide from fibrin DD(E); 0% = median of compound wells per plate; 0.13% of 370,000 active; inhibition, % at 8.3 µM;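 active = inhibition above the mean of compounds falling within the control limits plus 3 SD of them, cut at about 14% in these data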;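 note: 0% = plate median of compound wells and 100% = 10 µM Aha-Tn7 peptide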
Target sequence (P02675 whole entry, looked up): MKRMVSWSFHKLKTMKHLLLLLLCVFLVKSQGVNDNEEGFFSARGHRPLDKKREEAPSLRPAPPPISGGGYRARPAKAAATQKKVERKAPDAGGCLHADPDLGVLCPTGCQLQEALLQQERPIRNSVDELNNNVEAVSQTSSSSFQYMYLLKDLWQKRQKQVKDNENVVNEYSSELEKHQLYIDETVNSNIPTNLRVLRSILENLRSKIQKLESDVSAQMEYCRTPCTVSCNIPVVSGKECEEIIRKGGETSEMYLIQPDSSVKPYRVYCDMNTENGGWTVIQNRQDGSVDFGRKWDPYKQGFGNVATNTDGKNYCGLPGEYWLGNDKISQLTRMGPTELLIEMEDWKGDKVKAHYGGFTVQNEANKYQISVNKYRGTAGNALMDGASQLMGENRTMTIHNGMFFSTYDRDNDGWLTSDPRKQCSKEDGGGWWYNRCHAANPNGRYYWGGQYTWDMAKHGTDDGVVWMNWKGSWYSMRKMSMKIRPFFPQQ
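Measure: % inhibition scaled between sample-field median and high-control FP; Test system: human fibrin DD(E); Quantity: 2 µM final DD(E) protein; Doses: one dose, 8.3 µM nominal; Schedule: compound with protein 10 min, then 3 h after probe, room temperature; Detection: fluorescence polarization; Medium: Tris buffer with calcium and detergent, pH 7.8.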
DAGLB inh: diacylglycerol lipase beta (human) inhibition; HEK293T DAGLB membrane lysate, EnzChek fluorogenic substrate; Q8NCG7; AID 504411; inhibition, % at 5.17 µM; 0.059% of 340,000 active; in the data active = inhibition above about 34%;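 note: 0% = enzyme with vehicle and 100% = wells lacking enzyme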
H9c2 TAG inh: triacylglycerol accumulation inhibition. 0.66% of 230,000 active. AID 651582. H9c2 cells, Nile Red lipid (TAG) fluorescence; cells loaded with 200 µM oleic acid. inhibition, % at 12.5 µM;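 active = pattern-corrected inhibition of lipid staining of at least 50% with the nuclear-stain viability signal not falling by more than 50%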;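 note: 0% = DMSO wells and 100% = triacsin C control wells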
Cardio protect: protects H9c2 cardiomyocytes from peroxide injury | protection from H2O2 cell death, % at 20 µM | H2O2 injury protection, ATPLite, 2 h | 0.63% of 360,000 active;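 active = compounds giving at least 50% protection of heart cells from peroxide-induced death in the single-dose screen, raw or plate-pattern-corrected value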;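 note: 0% = DMSO wells with peroxide and 100% = DMSO wells without peroxide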
MT1-MMP act inh: MT1-MMP (human) activation inhibition. HT1080 RFP-PRO-GFP cells, GFP/RFP ratio fluorescence, overnight; percent of plate control window, DMSO zero. GFP/RFP ratio change, % at 20 µM. 0.061% of 360,000 active;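 active = GFP/RFP ratio change of at least 30% with cell ATP level not reduced by more than half and red fluorescence within 50% of control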
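Assay system: RFP-PRO-GFP reporter HT1080 cells; read-out basis: GFP/RFP fluorescence ratio; benchmarks: DMSO wells and RFP-L50D-GFP cells; doses: 20 µM single dose, 1% DMSO; schedule: overnight cell settling, then overnight compound exposure, 37 °C, 5% CO2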
Tn6 DDE FP: DD(E)-Tn6 binding inhibition, primary FP screen | Fibrin DD(E) TRITC-Tn6 fluorescence polarization displacement | inhibition, % at 8.3 µM | P02675 | 0.21% of 370,000 active;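 active = inhibition above a per-campaign cutoff: mean of compounds within control limits plus 3 SD, cut at about 15% in these data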;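 note: 0% = median of all compound wells on the plate and 100% = blocking peptide control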
DAGLB inh conf: DAGLB (human) inhibition, confirmation screen; inhibition, % at 5.17 µM; 73% of 190 active; shares compounds with DAGLB inh; HEK293T DAGLB membrane lysate, EnzChek fluorogenic substrate; AID 504445;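 active = mean inhibition over triplicate wells above a set limit taken from the primary lipase screen, cut at about 34% in these data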;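 note: 0% = DAGLB with DMSO and 100% = wells lacking DAGLB enzyme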
* = called active by the depositor; . = no result shown. Rows were chosen to be rich in hits. Some 1.4% of all compounds tested hit in one or more screens of this group.

SMILES	Tn7 DDE FP	DAGLB inh	H9c2 TAG inh	Cardio protect	MT1-MMP act inh	Tn6 DDE FP	others
CSCCC(c1nnnn1-c1ccc2c(c1)OCCO2)N1CCC2(CC1)C(=O)NCN2c1ccccc1 (centres undefined)	2	.	.	20	-1	8
CC[n+]1c(/C=C/C=C/c2ccc(N(C)C)cc2)sc2ccccc21	-2	20	22	-18	84	73*
CN1CC[C@@H]2CN[C@H](c3ccccc3Br)C[C@@H]21	-5	.	.	.	.	-4
CCCCn1nnnc1C(CCc1ccccc1)N1CCC(n2c(=O)[nH]c3ccccc32)CC1 (centres undefined)	1	.	.	31	-14	1
COc1ccc(-n2c(/C=C/c3ccc(O)cc3)nc3ccccc3c2=O)cc1	1	1	.	53*	-69	-6
C=C1C(C)C2C(Cc3ccccc3)NC(=O)C23OC(=O)/C=C/C(O)CCCC(C)C/C=C/C3C1O (centres undefined)	8	1	106	57*	4	-1
COc1ccc2[nH]cc(CCNCc3cccnc3)c2c1	-1	2	4	4	2	-9
CC(C)(C)OC(=O)NCCCCC(N)[P+](=O)O (centres undefined)	-3	.	.	.	.	3
CCCCCn1c(N)c(C(=O)NCCN2CCOCC2)c2nc3ccccc3nc21	-5	0	17	13	-13	-8
O=c1c2ccccc2nc(/C=C/c2ccc(O)cc2)n1-c1ccc(O)cc1	-9	5	.	55*	-149	5
CC(=O)c1ccc2c(c1)C1C(Cl)C(Sc3ccccc3[N+](=O)[O-])CC1C(C(=O)O)N2 (centres undefined)	-8	36*	.	13	45*	0	DAGLB inh conf=31
COc1cccc(-n2c(/C=C/c3ccc(O)c(O)c3)nc3ccccc3c2=O)c1	1	8	0	72*	-110	8
COc1ccc(CCNC(=O)c2c(N)n(CCN3CCOCC3)c3nc4ccccc4nc23)cc1OC	-3	3	.	57*	-7	0
O=C(CN1C(=O)[C@@H](Cc2ccccc2)N=C(c2ccccc2)c2ccccc21)NC1CCCCC1	-5	.	.	.	.	-2
COC(=O)C1=C(c2ccc(Cl)c(C(F)(F)F)c2)C[C@@H]2CC[C@H]1N2C(=O)NCCOc1ccccc1Cl	.	-8	.	-6	-5	.
COc1ccccc1-n1c(-c2ccoc2)nc2ccccc2c1=O	4	-1	-2	6	6	-3
O=c1c2ccccc2nc(CSc2ncnc3nc[nH]c23)n1-c1ccc(Cl)c(Cl)c1	2	-4	5	68*	1	8
CCC(c1nnnn1Cc1ccccc1)N1CCC(n2c(=O)[nH]c3ccccc32)CC1 (centres undefined)	10	.	.	51*	-18	-2
CN1CCN(/N=C/c2c(O)n(CCC3=CCCCC3)c(=S)[nH]c2=O)CC1	1	9	-10	-1	-6	-5
COc1ccc(-n2c(/C=C/c3ccc(O)c(OC)c3)nc3ccccc3c2=O)cc1	-5	-5	16	88*	-56	-10
COc1ccccc1OP(=O)(Nc1cccnc1)Oc1ccccc1OC	-3	1	9	60*	-5	-6
COc1ccc(-n2c(/C=C/c3ccc4c(c3)OCO4)nc3ccccc3c2=O)cc1	4	-5	.	2	-3	3
COCCNC(=O)CN1C(=O)CN=C(c2ccccc2)c2ccccc21	-3	0	-5	3	4	4
COC1=C(C)C(=O)C2=C(C1=O)C(CO)N1C(C#N)C3CC4C(C1C2N1CCOC41)N3C (centres undefined)	2	-4	83*	-5	-1	5
O=c1[nH]c2ccccc2n1CCCN1CCC(n2c(=O)[nH]c3cc(Cl)ccc32)CC1	-4	2	9	63*	0	-8
CC1CCCN(c2ccc(C(=O)N3CCC4(CC3)OCCO4)cc2[N+](=O)[O-])C1 (centres undefined)	6	4	13	3	-9	-3
CCOc1ccc2nc(N=Nc3c(O)[nH]c(=O)[nH]c3=O)sc2c1	9	8	-1	0	27	3
CSc1nc(Cl)c(Br)c(N2CC2)n1	-5	0	19	51*	1	0
